# Measured values from ChEMBL document CHEMBL1121659 (J Med Chem, 1981).
# Legend:
# [1] = Compound was evaluated for the cumulative excretion rate in rats at the dose 10 mg/kg, intraperitoneally for 18 days through feces; format: ADME, organism-based; set-up: dose 10 mg/kg, route intraperitoneal; conditions: rat, faeces, ip, read-out: Excretion
# How it was run: (§1)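 Four male Wistar rats were dosed with [14C] compound at 10 mg/kg ip in propylene glycol (5 mL/kg). Urine and feces were collected at 3-day intervals for 18 days. Fecal EtOH homogenates were combusted and counted. Daily fecal rate for the 0–3 day interval was corrected for gastrointestinal transit time (about 18 h).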
# [2] = Compound was evaluated for the cumulative excretion rate in rats at the dose 10 mg/kg, intraperitoneally for 18 days through urine; format: ADME, organism-based; set-up: dose 10 mg/kg, route intraperitoneal; conditions: rat, ip, read-out: Excretion; how it was run: as §1
# [3] = Compound was evaluated for the in rats after the dose of 5 mg/kg intravenously, at the dose 4 hour biliary excretion; format: ADME, organism-based; set-up: dose 5 mg/kg, route intravenous; conditions: rat, bile, iv, read-out: Excretion
# How it was run: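 Three male rats with jugular cannulae, body temperature held at 37–38 °C, received [14C] compound 5 mg/kg by 3–5 min infusion in propylene glycol–ethanol–0.1 N NaOH (4:1:5, 1 mL/kg). Bile was collected in two 30-min periods, then hourly up to 4 h, and counted. Bile volume was also determined.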
# Rattus norvegicus = assay: excretion rate in rats after the dose of 5 mg/kg intravenously, at the dose 4 hour Rate of biliary excretion; 0.06-0.15%/h; format: ADME, organism-based, Bile; set-up: dose 5 mg/kg, route intravenous; conditions: in vivo, iv
# [4] = Compound was evaluated for the average plasma levels at 24 hours, after administration of intraperitoneal route; format: ADME; conditions: ip, read-out: Plasma level
# How it was run: (§2)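 Male Wistar rats were given [14C] compound 5 mg/kg ip in propylene glycol (2 mL/kg). Blood was taken by cardiac puncture under ether at 1, 2, 3, 5 and 7 days, six rats per time point. Plasma 14C was counted to give the β-phase elimination half-life and plasma levels.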
# [5] = Compound was evaluated for the average plasma levels at 24 hours, after administration of intravenous route; format: ADME; conditions: read-out: Plasma level
# How it was run: (§3)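 Male Wistar rats under pentobarbital (25 mg/kg ip) received [14C] compound 5 mg/kg iv in propylene glycol–0.1 N NaOH (1:1). Dosing was by jugular infusion, or by tail vein for later time points.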
# [6] = Compound was evaluated for the biological half life in rats after a dose of 5 mg/kg given intraperitoneal route; format: ADME, organism-based; set-up: dose 5 mg/kg, route intraperitoneal; conditions: rat, in vivo, ip; how it was run: as §2
# [7] = Compound was evaluated for the biological half life in rats after a dose of 5 mg/kg given intravenous route; format: ADME, organism-based; set-up: dose 5 mg/kg, route intravenous; conditions: rat, in vivo; how it was run: as §3
# [8] = Compound was evaluated for the plasma biological half life in the Swiss webster mouse when administered at the […]; format: ADME, organism-based
# How it was run: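 Swiss Webster mice (20–30 g) received [14C] compound 10 mg/kg ip. Four animals were killed at each of 12, 18, 24, 36, 48 and 72 h. Radioactivity was measured in plasma and brain, and the plasma elimination half-life was derived from these levels.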
# [9] = Compound was evaluated for the toxicity in mouse on 7 th day when administered through intraperitoneal route; format: organism-based; conditions: in vivo, ip
# How it was run: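 Male Swiss Webster mice (20–40 g) dosed in propylene glycol (10–20 mL/kg), ip at 10, 20, 50, 100 and 200 mg/kg or po at 100 and 200 mg/kg. Ten mice per dose level, observed for toxicity for 1 week. LD50 taken at 7 days.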
# Mus musculus [10] = assay: Time to first twitch in intravenous pentylenetetrazole test in mice at 100 mg/kg for 30 h time of test; format: functional
# How it was run: (§4)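 Carworth Farm No. 1 mice (average 20 g) were dosed ip. At set times afterwards, 0.5% pentylenetetrazol in heparinized saline was infused into the tail vein at 0.34 mL/min. Time to first twitch was recorded in individual mice, with observation to 240 s.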
# Mus musculus [11] = assay: Time to first twitch in intravenous pentylenetetrazole test in mice at 100 mg/kg for 48 hr time of test; format: functional; how it was run: as §4
# Mus musculus [12] = assay: Time to first twitch in intravenous pentylenetetrazole test in mice at 150 mg/kg for 30 hr time of test; format: functional; how it was run: as §4
# Mus musculus [13] = assay: Time to first twitch in intravenous pentylenetetrazole test in mice at 150 mg/kg for 48 hr time of test; format: functional; how it was run: as §4
# Mus musculus [14] = assay: Time to first twitch in intravenous pentylenetetrazole test in mice at 150 mg/kg for 72 h time of test; format: functional; how it was run: as §4
# Mus musculus [15] = assay: Compound was evaluated for the neurotoxicity after intraperitoneal administration at 48 hours; format: organism-based; conditions: in vivo, ip
# How it was run: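 Rotarod ataxia test in Carworth Farm No. 1 mice, run by the ADD program. Dosed ip in aqueous 30% PEG 400. Neurological deficit scored at 24 and 48 h after doses up to 1000 mg/kg.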
# Mus musculus [16] = assay: Time to first twitch in intravenous pentylenetetrazole test in mice at 150 mg/kg for 96 hr time of test; format: functional; how it was run: as §4
# Mus musculus [17] = assay: Time to first twitch in intravenous pentylenetetrazole test in mice at 200 mg/kg for 30 h time of test; format: functional; how it was run: as §4
# Mus musculus [18] = assay: Time to first twitch in intravenous pentylenetetrazole test in mice at 200 mg/kg for 48 hr time of test; format: functional; how it was run: as §4
# Mus musculus [19] = assay: Time to first twitch in intravenous pentylenetetrazole test in mice at 200 mg/kg for 72 hr time of test; format: functional; how it was run: as §4
# Mus musculus [20] = assay: Time to first twitch in intravenous pentylenetetrazole test in mice at 300 mg/kg for 72 h time of test; format: functional; how it was run: as §4
# Mus musculus [21] = assay: Time to first twitch in intravenous pentylenetetrazole test in mice at 500 mg/kg for 48 hr time of test; format: functional
# How it was run: (§5)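 Carworth Farm no. 1 mice (av wt 20 g) given the compound ip; at the designated time afterwards, 0.5% pentylenetetrazol in heparinized saline was infused into the tail vein at 0.34 mL/min. Time to first twitch (minimal excitation) was recorded for individual mice, observed up to 240 s.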
# Mus musculus [22] = assay: Time to first twitch in intravenous pentylenetetrazole test in mice at 750 mg/kg for 24 hr time of test; format: functional; how it was run: as §5
# Mus musculus [23] = assay: Time to first twitch in intravenous pentylenetetrazole test in mice at 750 mg/kg for 48 hr time of test; format: functional; how it was run: as §5
# [24] = Compound was evaluated for the tissue levels after 1 hour of administration of 5 mg/kg through intravenous route, the given data is tissue/plasma ratios red cells; format: ADME, organism-based; set-up: dose 5 mg/kg, route intravenous
# How it was run: (§6)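 Anesthetized male Wistar rats received [14C] compound 5 mg/kg by slow jugular infusion in propylene glycol–0.1 N NaOH (1:1). Tissues were taken at 1 h, four per group, rinsed, blotted and weighed. Fat, muscle and red cells were combusted directly, other organs after EtOH homogenization. Tissue/plasma 14C ratios were computed.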
# [25] = Compound was evaluated for the tissue levels after 1 hour of administration of 5 mg/kg through intravenous route, the given data is tissue/plasma ratios Muscle; format: ADME, organism-based; set-up: dose 5 mg/kg, route intravenous; how it was run: as §6
# [26] = Compound was evaluated for the tissue levels after 1 hour of administration of 5 mg/kg through intravenous route, the given data is tissue/plasma ratios brain; format: ADME, organism-based; set-up: dose 5 mg/kg, route intravenous; how it was run: as §6
# [27] = Compound was evaluated for the tissue levels after 1 hour of administration of 5 mg/kg through intravenous route, the given data is tissue/plasma ratios gastrointestinal tract; format: ADME, organism-based; set-up: dose 5 mg/kg, route intravenous; how it was run: as §6
# [28] = Compound was evaluated for the tissue levels after 1 hour of administration of 5 mg/kg through intravenous route, the given data is tissue/plasma ratios heart; format: ADME, organism-based; set-up: dose 5 mg/kg, route intravenous; how it was run: as §6
# [29] = Compound was evaluated for the tissue levels after 1 hour of administration of 5 mg/kg through intravenous route, the given data is tissue/plasma ratios kidneys; format: ADME, organism-based, Kidney; set-up: dose 5 mg/kg, route intravenous; how it was run: as §6
# [30] = Compound was evaluated for the tissue levels after 1 hour of administration of 5 mg/kg through intravenous route, the given data is tissue/plasma ratios lungs; format: ADME, organism-based; set-up: dose 5 mg/kg, route intravenous; how it was run: as §6
# [31] = Compound was evaluated for the biological half life of elimination in feces; format: ADME, tissue-based; conditions: faeces
structure (smiles),measurement,setting,value
O=C1NC(=O)C(c2ccc(C(F)(F)F)cc2)(c2ccc(C(F)(F)F)cc2)N1,dose excreted at 432 h,[1],94%
same,dose excreted at 432 h,[2],0.25%
same,dose excreted at 4 h,[3],0.5%
same,Excretion rate,Rattus norvegicus,0.15
same,concentration at 24 h,[4],11000 ng/mL
same,concentration at 24 h,[5],9400 ng/mL
same,half-life,[6],71.7 h
same,half-life,[7],66.7 h
same,half-life,[8],115 h
same,LD50 at 7 days,[9],40 mg/kg
same,Time,Mus musculus [10],23.1 s
same,Time,Mus musculus [11],24.3 s
same,Time,Mus musculus [12],28.6 s
same,Time,Mus musculus [13],26.7 s
same,Time,Mus musculus [14],24.1 s
same,Toxic dose,Mus musculus [15],1000 mg/kg
same,Time,Mus musculus [16],23.4 s
same,Time,Mus musculus [17],29.6 s
same,Time,Mus musculus [18],24.5 s
same,Time,Mus musculus [19],23.6 s
same,Time,Mus musculus [20],24.9 s
same,Time,Mus musculus [21],28.7 s
same,Time,Mus musculus [22],26.6 s
same,Time,Mus musculus [23],71 s
same,Kp at 1 h,[24],0.12
same,Kp at 1 h,[25],0.41
same,Kp at 1 h,[26],0.14
same,Kp at 1 h,[27],0.48
same,Kp at 1 h,[28],0.66
same,Kp at 1 h,[29],0.61
same,Kp at 1 h,[30],0.62
same,half-life,[31],93.6 h
